From ChEMBL document CHEMBL1123488, “Agents for the treatment of brain edema. 2. [(2,3,9,9a-Tetrahydro-3-oxo-9a-substituted-1H-fluoren-7-yl)oxy]+ ++alkanoi c acids and some of their analogues” (J Med Chem, 1986)
Values joined by “and” are separate entries in the source; they are usually repeats but may differ in a detail not shown here. Equal entries are not always repeated.

Tests used:
[1] = species: Felis catus; assay: Compound was tested for inhibition of HCO3- dependent swelling of cat cerebrocortical slices at concentration of (10e-10) M; assay type: functional
Summary of the method: (§1)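 Cerebrocortical slices were weighed and incubated in Warburg flasks at 22 °C in medium of KCl 27, NaCl 100, glucose 10 and KH2PO4 1.2 mmol/L (27 mM K+ HEPES). HCO3- (5 mM) was added from the side arm for the final 40 min, and the compound was present throughout the 60 min. Swelling = (final − initial wet weight)/initial wet weight × 100. Two-tailed t-test versus 27 K + HCO3-.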

[2] = species: Felis catus; assay: Compound was tested for inhibition of HCO3- dependent swelling of cat cerebrocortical slices at concentration of (10e-13) M; assay type: functional; summary of the method: as §1
[3] = species: Felis catus; assay: Compound was tested for inhibition of HCO3- dependent swelling of cat cerebrocortical slices at concentration of (10e-7) M; assay type: functional; summary of the method: as §1
[4] = species: Felis catus; assay: Compound was tested for inhibition of HCO3- dependent swelling of cat cerebrocortical slices at concentration of (10e-8) M; assay type: functional; summary of the method: as §1
[5] = species: Felis catus; assay: Compound was tested for inhibition of HCO3- dependent swelling of cat cerebrocortical slices at concentration of (10e-9) M; assay type: functional; summary of the method: as §1
[6] = species: Felis catus; assay: Compound was tested for inhibition of K+ ion uptake in cat cerebrocortical slices at concentration of (10e-7) M; assay type: functional
Summary of the method: (§2)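 Slices were incubated 60 min at 22 °C in 27 mM K+ medium with 5 mM HCO3- added for the last 40 min, with the compound present throughout. Slices were then filtered off, reweighed and homogenized (10% w/v) in 1 N perchloric acid. The supernatant was assayed for electrolytes, expressed as µmol/g initial wet weight. Two-tailed t-test versus 27 K + HCO3-.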

[7] = species: Felis catus; assay: Compound was tested for inhibition of K+ ion uptake in cat cerebrocortical slices at concentration of (10e-8) M; assay type: functional; summary of the method: as §2
[8] = species: Felis catus; assay: Compound was tested for inhibition of K+ ion uptake in cat cerebrocortical slices at concentration of (10e-9) M; assay type: functional; summary of the method: as §2
[9] = species: Felis catus; assay: Compound was tested for inhibition of chloride ion uptake in cat cerebrocortical slices at concentration of (10e-12) M; assay type: functional; summary of the method: as §2
[10] = species: Felis catus; assay: Compound was tested for inhibition of chloride ion uptake in cat cerebrocortical slices at concentration of (10e-13) M; assay type: functional; summary of the method: as §2
[11] = species: Felis catus; assay: Compound was tested for inhibition of chloride ion uptake in cat cerebrocortical slices at concentration of (10e-7) M; assay type: functional; summary of the method: as §2
[12] = species: Felis catus; assay: Compound was tested for inhibition of chloride ion uptake in cat cerebrocortical slices at concentration of (10e-8) M; assay type: functional; summary of the method: as §2
[13] = species: Felis catus; assay: Compound was tested for inhibition of sodium ion uptake in cat cerebrocortical slices at concentration of (10e-10) M; assay type: functional
[14] = species: Felis catus; assay: In vitro concentration required for 50% inhibition of swelling of cat cerebrocortical slices; assay type: functional; details: read-out: I50
Summary of the method: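 Cat cortical slices were weighed and incubated 60 min at 22 °C in 27 mM K+ medium, with HCO3- added for the last 40 min and inhibitor present throughout. Swelling = (final − initial wet weight)/initial wet weight × 100. The HCO3−-dependent increment was taken as the target. I50 is the molarity giving 50% inhibition, read from the concentration–response curve.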

[15] = species: Felis catus; assay: Compound was tested for inhibition of sodium ion uptake in cat cerebrocortical slices at concentration of (10e-13) M; assay type: functional
[16] = species: Felis catus; assay: Compound was tested for inhibition of sodium ion uptake in cat cerebrocortical slices at concentration of (10e-7) M; assay type: functional
[17] = species: Felis catus; assay: Compound was tested for inhibition of sodium ion uptake in cat cerebrocortical slices at concentration of (10e-8) M; assay type: functional
[18] = species: Felis catus; assay: Compound was tested for inhibition of sodium ion uptake in cat cerebrocortical slices at concentration of (10e-9 )M; assay type: functional
[19] = species: Felis catus; assay: Compound was tested for inhibition of sodium ion uptake in cat cerebrocortical slices at concentration of (10e-11) M; assay type: functional
[20] = species: Felis catus; assay: Compound was tested for inhibition of K+ ion uptake in cat cerebrocortical slices at concentration of (10e-13) M; assay type: functional; summary of the method: as §2
[21] = species: Felis catus; assay: Compound was tested for inhibition of K+ ion uptake in cat cerebrocortical slices at concentration of (10e-10) M; assay type: functional; summary of the method: as §2
[22] = species: Cavia porcellus; assay: Compound was tested for inhibition of potassium ion uptake in guinea pig cerebrocortical slices at concentration of (10e-7) M; assay type: functional; summary of the method: as §2
[23] = species: Cavia porcellus; assay: Compound was tested for inhibition of sodium ion uptake in guinea pig cerebrocortical slices at concentration of (10e-11) M; assay type: functional
[24] = species: Cavia porcellus; assay: Compound was tested for inhibition of HCO3- dependent swelling of guinea pig cerebrocortical slices at concentration of (10e-10) M; assay type: functional; summary of the method: as §1
[25] = species: Cavia porcellus; assay: Compound was tested for inhibition of HCO3- dependent swelling of guinea pig cerebrocortical slices at concentration of (10e-11) M; assay type: functional; summary of the method: as §1
[26] = species: Cavia porcellus; assay: Compound was tested for inhibition of HCO3- dependent swelling of guinea pig cerebrocortical slices at concentration of (10e-6) M; assay type: functional; summary of the method: as §1
[27] = species: Cavia porcellus; assay: Compound was tested for inhibition of HCO3- dependent swelling of guinea pig cerebrocortical slices at concentration of (10e-9) M; assay type: functional; summary of the method: as §1
[28] = species: Cavia porcellus; assay: Compound was tested for inhibition of chloride ion uptake in guinea pig cerebrocortical slices at concentration of (10e-9) M; assay type: functional; summary of the method: as §2
[29] = species: Cavia porcellus; assay: Compound was tested for inhibition of potassium ion uptake in guinea pig cerebrocortical slices at concentration of (10e-10) M; assay type: functional; summary of the method: as §2
[30] = species: Cavia porcellus; assay: Compound was tested for inhibition of potassium ion uptake in guinea pig cerebrocortical slices at concentration of (10e-12) M; assay type: functional; summary of the method: as §2
[31] = species: Cavia porcellus; assay: Compound was tested for inhibition of chloride ion uptake in guinea pig cerebrocortical slices at concentration of (10e-10) M; assay type: functional; summary of the method: as §2
[32] = species: Rattus norvegicus; assay: Compound was tested for inhibition of chloride ion uptake in rat cerebrocortical slices at concentration of (10e-4) M; assay type: functional; summary of the method: as §2
[33] = species: Rattus norvegicus; assay: Compound was tested for inhibition of chloride ion uptake in rat cerebrocortical slices at concentration of (10e-8) M; assay type: functional; summary of the method: as §2
[34] = species: Rattus norvegicus; assay: Compound was tested for inhibition of potassium ion uptake in rat cerebrocortical slices at concentration of (10e-4) M; assay type: functional
[35] = species: Rattus norvegicus; assay: Compound was tested for inhibition of potassium ion uptake in rat cerebrocortical slices at concentration of (10e-6) M; assay type: functional
[36] = species: Rattus norvegicus; assay: Compound was tested for inhibition of sodium ion uptake in rat cerebrocortical slices at concentration of (10e-3) M; assay type: functional
[37] = test system: Rattus norvegicus; assay: In vivo activity in the acceleration-deceleration head injury assay at dose of 10 mg/kg; assay type: functional
Summary of the method: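 Cat acceleration-deceleration head injury model. Drug given intravenously 20 min after the acceleration-deceleration event, before the hypoxemia period. Animals were matched in pairs by sex and run together; one was randomly assigned to drug, the other served as control. Deaths were counted over 24 h after trauma, excluding animals dying during the procedure or hypoxemia. Mortality was compared by χ² analysis.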

[38] = species: Rattus norvegicus; assay: Compound was tested for inhibition of HCO3- dependent swelling of rat cerebrocortical slices at concentration of (10e-8) M; assay type: functional; summary of the method: as §1
[39] = test system: Felis catus; assay: In vivo activity in the acceleration-deceleration head injury assay at dose of 5 mg/kg; 1/19
[40] = test system: Felis catus; assay: In vivo activity in the acceleration-deceleration head injury assay at dose of 10 mg/kg; 6/16
[41] = test system: Felis catus; assay: In vivo activity in the acceleration-deceleration head injury assay at dose of 1 mg/kg; 14/25

CCCC12CCC(=O)C=C1c1c(cc(OCC(=O)O)c(Cl)c1Cl)C2 (single isomer, unassigned; (+))
Swelling [1]: 19.5% | Swelling [2]: 27.3% | Swelling [3]: 20% | Swelling [4]: 18.6% | Swelling [5]: 18.3% | Activity [6]: 83.9 | Activity [7]: 83.8 | Activity [8]: 86 | Activity [9]: 90.5 | Activity [10]: 98.5 | Activity [11]: 86.9 | Activity [12]: 89.1 | Activity [13]: 86.9 | IC50 [14]: 0.02 nM | Activity [15]: 107.3 | Activity [16]: 86 | Activity [17]: 87.2 | Activity [18]: 85.6 | Activity [19]: 86.4 | Activity [20]: 87.6 | Activity [21]: 86.9 | Activity [22]: 88.1 | Activity [23]: 103.4 | Swelling [24]: 26.8% | Swelling [25]: 27.6% | Swelling [26]: 26.8% | Swelling [27]: 26.2% | Activity [28]: 105.2 | Activity [29]: 101.3 | Activity [30]: 87.7 | Activity [31]: 101.4 | Activity [32]: 92.3 | Activity [33]: 101.4 | Activity [34]: 73.7 | Activity [35]: 71.9 | Activity [36]: 132.4 | Mortality [37]: 37.5% and 79% | Swelling [38]: 20.9% | Deaths [39]: 1 | Deaths [40]: 6 | Deaths [41]: 14
